Converted amounts (≈) assume the structure as drawn. The source made the active and inactive calls. The calls are words filed in the database; no cut-off is given here.
What was measured:
Leishmania mexicana [1] = test: Inhibition of pteridine reductase in Leishmania mexicana promastigote assessed as increase in pyrimethamine-induced growth inhibition by measuring parasite growth at 50 ug/mL; design: scale not given: the % may be the effect or the level left
How it was run: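 Promastigotes plated at 10^6 cells/mL, leaving exponential and entering stationary phase. Exposed to compound at 50 μg/mL alone or together with pyrimethamine at 30 μg/mL. Percent growth inhibition with compound alone compared with that of each compound plus PYR.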

Thymidylate synthase [2] = target: T1, Thymidylate synthase (Homo sapiens, UniProt P04818); test: Inhibition of human TS at 30 uM by spectrophotometric analysis
How it was run: (§1)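 Purified human enzymes screened in continuous spectrophotometric assays. DMSO was kept below the level affecting activity: under 5% for hDHFR and under 8% for hTS.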
Target sequence in this assay (P04818 2-313 limits assumed): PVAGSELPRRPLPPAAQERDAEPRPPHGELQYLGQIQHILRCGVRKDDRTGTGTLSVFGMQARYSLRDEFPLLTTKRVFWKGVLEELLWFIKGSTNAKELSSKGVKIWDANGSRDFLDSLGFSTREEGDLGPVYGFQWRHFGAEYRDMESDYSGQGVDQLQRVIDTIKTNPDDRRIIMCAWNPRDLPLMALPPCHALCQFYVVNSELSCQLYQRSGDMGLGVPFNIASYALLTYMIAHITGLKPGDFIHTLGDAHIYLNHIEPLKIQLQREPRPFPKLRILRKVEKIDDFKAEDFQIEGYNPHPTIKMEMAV

Leishmania mexicana [3] = test: Antiparasitic activity against Leishmania mexicana promastigotes assessed as parasite growth at 50 ug/mL; assay type: functional
How it was run: (§2)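 Promastigotes grown from 10^5 parasites/mL and harvested in exponential phase at 2 × 10^7/mL. For the assay they were plated at 10^6 cells/mL in 96-well format, so cells were leaving exponential phase for stationary phase. Compound was given at 50 μg/mL alone or together with pyrimethamine at 30 μg/mL. Percent growth inhibition was compared between the single agent and the combination.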

[4] = target: T2, Dihydrofolate reductase (Homo sapiens) (UniProt P00374); test: Inhibition of human DHFR at 30 uM by spectrophotometric analysis; how it was run: as §1
T2 sequence (whole entry): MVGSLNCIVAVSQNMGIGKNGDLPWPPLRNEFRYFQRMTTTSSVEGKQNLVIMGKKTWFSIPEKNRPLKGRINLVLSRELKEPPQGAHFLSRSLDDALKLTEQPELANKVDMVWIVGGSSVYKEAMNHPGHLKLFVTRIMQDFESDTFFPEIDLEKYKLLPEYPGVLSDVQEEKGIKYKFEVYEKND

[5] = Toxicity against human MRC5 cells assessed as growth inhibition; assay type: cell-based; conditions: read-out: ED50 (the source's name)
How it was run: (§3)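 MRC-5 human fibroblasts were grown at 37 °C, 5% CO2, in DMEM with 10% heat-inactivated FBS and extra glutamine. Cells were seeded so that control wells were confluent after 72 h of incubation with compound. Alamar Blue optical density was the read-out. Values are mean ± SD of three independent experiments.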

Leishmania major = test: Antiparasitic activity against Leishmania major promastigotes assessed as parasite growth at 50 ug/mL; assay type: functional; how it was run: as §2
Leishmania mexicana [6] = test: Inhibition of pteridine reductase in Leishmania mexicana promastigote assessed as reduction in cell survival upon H2O2 exposure at ED50 after 48 hrs at 28 degC relative to control
How it was run: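 L. mexicana promastigotes plated at 10^5 cells/mL and pretreated with compound for 48 h at 28 °C. Then diluted to 2 × 10^4 cells/mL and exposed to increasing H2O2 concentrations for 45 min. Surviving motile parasites counted on a Neubauer grid. Compound-treated, non-H2O2 sample taken as 100%; compared against untreated H2O2-exposed series.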

Leishmania mexicana [7] = test: Inhibition of pteridine reductase in Leishmania mexicana promastigote assessed as increase in pyrimethamine cytotoxicity by Chou-Talalay method
Dihydrofolate reductase = target: T3, Dihydrofolate reductase (Homo sapiens, UniProt P00374); test: Inhibition of human DHFR by spectrophotometric analysis
T3 sequence (P00374 whole entry): T2 sequence (whole entry)

Thymidylate synthase [8] = target: T1, Thymidylate synthase; test: Inhibition of human TS by spectrophotometric analysis
Target sequence in this assay (P04818 whole entry): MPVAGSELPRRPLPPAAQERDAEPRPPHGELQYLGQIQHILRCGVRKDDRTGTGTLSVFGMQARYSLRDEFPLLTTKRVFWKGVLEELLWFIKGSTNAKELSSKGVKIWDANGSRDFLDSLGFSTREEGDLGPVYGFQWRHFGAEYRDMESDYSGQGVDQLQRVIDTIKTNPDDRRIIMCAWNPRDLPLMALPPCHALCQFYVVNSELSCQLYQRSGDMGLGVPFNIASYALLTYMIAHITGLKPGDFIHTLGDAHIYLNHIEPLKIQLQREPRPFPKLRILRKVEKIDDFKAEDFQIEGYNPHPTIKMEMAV

[9] = target: T4, Pteridine reductase 1 (Leishmania major) (UniProt Q01782)
T4 sequence (whole entry): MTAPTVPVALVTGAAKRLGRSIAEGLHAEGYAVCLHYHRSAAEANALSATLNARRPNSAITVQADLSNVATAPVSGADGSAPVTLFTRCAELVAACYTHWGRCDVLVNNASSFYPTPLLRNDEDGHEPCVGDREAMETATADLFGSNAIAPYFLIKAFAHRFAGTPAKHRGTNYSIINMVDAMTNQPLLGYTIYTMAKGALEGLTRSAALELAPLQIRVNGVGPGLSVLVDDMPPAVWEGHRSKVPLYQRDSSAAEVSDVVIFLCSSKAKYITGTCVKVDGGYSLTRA

[10] = Toxicity against human MRC5 cells assessed as growth inhibition at 100 ug/mL; assay type: cell-based; conditions: read-out: GI; how it was run: as §3
Thymidylate synthase [11] = target: T1, Thymidylate synthase; test: Inhibition of human TS at 15 uM by spectrophotometric analysis; how it was run: as §1
Target sequence in this assay (P04818 2-313 limits assumed): as the sequence (P04818 2-313 limits assumed) above

Thymidylate synthase [12] = target: T1, Thymidylate synthase; test: Inhibition of human TS at 50 uM by spectrophotometric analysis; how it was run: as §1
Target sequence in this assay (P04818 2-313 limits assumed): as above

MRC5 = test: Toxicity against human MRC5 cells assessed as growth inhibition at 50 ug/mL; assay type: cell-based; how it was run: as §3

With CCc1cc(C(=O)N2CCC(C(=O)OC)CC2)ccc1NCc1cnc2nc(N)nc(N)c2n1 the Activity (Leishmania mexicana [1]) was 19.6%, the inhibition (Thymidylate synthase [2]) was “inactive” and the Activity (Leishmania mexicana [3]) was 90.6%. For the same compound, the inhibition [4] was “inactive”, the GI50 [5] was 21.8 µg/mL (≈ 46.9 µM) and the Activity (Leishmania major) was 104.2%.

For COC(=O)C1CCN(C(=O)c2ccc(NCc3cnc4nc(N)nc(N)c4n3)cc2)CC1, the inhibition (Leishmania mexicana [6]) was “Active”, the Activity (Leishmania mexicana [1]) was 24.4% and the fractional inhibitory concentration index (FICI) (Leishmania mexicana [7]) was 2.05. The Activity (Leishmania mexicana [3]) was 111.6%, the Ki (Dihydrofolate reductase) was 10 µM and the GI50 [5] was 23.4 µg/mL (≈ 53.6 µM). The Ki (Thymidylate synthase [8]) was “Not Active”, the Activity (Leishmania major) was 99.6% and the FICI [9] was 0.75.

With CCOC(=O)CN(Cc1cnc2nc(N)nc(N)c2n1)c1ccc(C(=O)N2CCC(C(=O)OC)CC2)cc1 the Activity (Leishmania mexicana [1]) was 21.9%, the inhibition (Thymidylate synthase [2]) was “inactive” and the Activity (Leishmania mexicana [3]) was 102.3%. For the same compound, the inhibition [4] was “inactive”, the inhibition at 100 ug/mL [10] was 28% and the Activity (Leishmania major) was 100.8%.

In the case of Nc1nc(N)c2nc(CNc3ccc(C(=O)N4CCC(C(=O)O)CC4)cc3)cnc2n1, the inhibition (Thymidylate synthase [11]) is reported as “inactive”.

In the case of NC(=O)C1CCN(C(=O)c2ccc(NCc3cnc4nc(N)nc(N)c4n3)cc2)CC1, the Activity (Leishmania mexicana [1]) is reported as 15.7%, the inhibition (Thymidylate synthase [11]) is reported as “inactive” and the Activity (Leishmania mexicana [3]) is reported as 88.5%. It also gave a GI50 [5] of 51 µg/mL (≈ 121 µM) and an Activity (Leishmania major) of 121.2%.

In the case of COC(=O)C1CCN(C(=O)c2ccc(NCc3cnc4nc(N)nc(N)c4n3)cn2)CC1, the inhibition (Leishmania mexicana [6]) is reported as “Active”, the Activity (Leishmania mexicana [1]) is reported as 17.6% and the inhibition (Thymidylate synthase [12]) is reported as “inactive”. For the same compound, the fractional inhibitory concentration index (FICI) (Leishmania mexicana [7]) was 1.51, the Activity (Leishmania mexicana [3]) was 95.6% and the inhibition [4] was “inactive”. For the same compound, the Activity (Leishmania major) was 103.4%, the FICI [9] was 0.8 and the Activity (MRC5) was “Non-toxic”.

Work on CCc1nc(N)nc(N)c1-c1ccc(Cl)cc1 [PYRIMETHAMINE] yielded an Activity (Leishmania mexicana [3]) of 102.5%, a GI50 [5] of 16.2 µg/mL (≈ 65.1 µM) and an Activity (Leishmania major) of 68%.

With COC(=O)C1CCN(C(=O)c2ccc(N(C)Cc3cnc4nc(N)nc(N)c4n3)cc2)CC1 the inhibition (Thymidylate synthase [11]) was “inactive”.

For CCc1ccc(NCc2cnc3nc(N)nc(N)c3n2)cc1C(=O)N1CCC(C(=O)OC)CC1, the inhibition (Thymidylate synthase [2]) was “inactive” and the Ki (Dihydrofolate reductase) was 4.68 µM.

COC(=O)C1CCN(C(=O)c2ccc(N(CCO)Cc3cnc4nc(N)nc(N)c4n3)cc2)CC1 showed an Activity (Leishmania mexicana [1]) of 12.9%, an Activity (Leishmania mexicana [3]) of 100.1% and a Ki (Thymidylate synthase [8]; read-out: Ki) of 64 µM. For the same compound, the Activity (Leishmania major) was 122.2% and the Activity (MRC5) was “Non-toxic”.

From ChEMBL document CHEMBL2176920, “Structure-based selectivity optimization of piperidine-pteridine derivatives as potent Leishmania pteridine reductase inhibitors” (J Med Chem, 2012)
